Measurements gathered from unrelated publications.
Lines come from different studies, so protocols differ.
Target: Homeodomain-interacting protein kinase 4 (HIPK4, Homo sapiens, UniProt Q8NE63)
Observed: enzyme activity
Mode: inhibitor
Residues used in one study (Q8NE63 1-616): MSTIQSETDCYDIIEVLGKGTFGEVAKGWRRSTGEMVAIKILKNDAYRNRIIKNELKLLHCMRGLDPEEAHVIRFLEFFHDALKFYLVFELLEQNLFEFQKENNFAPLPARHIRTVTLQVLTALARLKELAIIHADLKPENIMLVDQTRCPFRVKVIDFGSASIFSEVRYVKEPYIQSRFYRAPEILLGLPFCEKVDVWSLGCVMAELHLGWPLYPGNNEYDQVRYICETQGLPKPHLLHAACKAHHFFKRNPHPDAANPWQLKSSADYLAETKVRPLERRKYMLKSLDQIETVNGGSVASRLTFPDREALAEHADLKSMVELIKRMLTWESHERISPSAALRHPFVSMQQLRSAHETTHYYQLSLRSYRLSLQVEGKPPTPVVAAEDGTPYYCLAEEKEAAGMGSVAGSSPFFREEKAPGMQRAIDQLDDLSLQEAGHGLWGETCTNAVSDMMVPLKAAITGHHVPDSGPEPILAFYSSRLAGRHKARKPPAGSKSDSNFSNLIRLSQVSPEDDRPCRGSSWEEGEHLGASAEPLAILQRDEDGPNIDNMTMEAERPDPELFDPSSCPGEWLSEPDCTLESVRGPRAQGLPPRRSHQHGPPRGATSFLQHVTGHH

Cc1ccc(C(=O)Nc2ccc(CN3CCN(C)CC3)c(C(F)(F)F)c2)cc1C#Cc1cnc2cccnn12  remaining activity (23.5 nM): 71%
Cc1sc(C(=O)NC2COC2)cc1-n1cc(NC(=O)Nc2c(F)cccc2Cl)cn1  remaining activity (10 µM): 98.4%
CC(C)(C)c1nc(-c2cccc(NS(=O)(=O)c3c(F)cccc3F)c2F)c(-c2ccnc(N)n2)s1  remaining activity (radiometric; 1 µM): 37%
O=C(Nc1cnn(-c2csc(C(=O)NC3COC3)c2)c1)Nc1ccccc1Cl  remaining activity (5 µM): 100%
O=C(O)c1ccc2c(c1)nc(NCCc1ccccc1)c1ncncc12  remaining activity (radiometric; 1 µM): 29%
COc1cc(Cl)c(C(=O)N[C@@H](CN[C@H]2CC[C@@H](N)CC2)Cc2ccc(C#N)cc2)cc1-c1ccc(CN[C@H](C)c2ccc(C)cc2)o1  remaining activity (1 µM): 90%
O=C(O)c1ccc2c(c1)nc(NCc1ccccc1)c1ncncc12  remaining activity (radiometric; 1 µM): 63%
CC(C)(C)c1nc2c(s1)c1nc(N)ncc1c1ccc(NS(=O)(=O)c3c(F)cccc3F)c(F)c12  remaining activity (radiometric; 1 µM): 82%
O=C(O)c1ccc2c(c1)nc(Nc1ccccc1)c1ccncc12  remaining activity (radiometric; 1 µM): -2%
CC(C)(O)[C@H]1CC[C@H](Nc2ccc3ncc(-c4cccc(C(F)(F)F)c4)n3n2)CC1  remaining activity (1 µM): 23.6%
